Measurements from ChEMBL document CHEMBL1772999, “Synthesis and biological evaluation of 2,4,5-substituted pyrimidines as a new class of tubulin polymerization inhibitors” (J Med Chem, 2011).
Active and inactive are the calls of the source. The calls are words filed in the database; no cut-off is given here.

Experiments:
Bel-7402 = assay: Antiproliferative activity against human Bel7402 cells after 72 hrs by sulforhodamine B assay; type: functional, cell-based; conditions: Bel-7402, 72 h
Method in brief: (§1)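 SRB survival assay: cells seeded in 96-well plates, exposed to a range of compound concentrations for 72 h, fixed with 10% TCA 1 h at 4 °C, stained with 0.4% (w/v) SRB 20 min at room temperature, washed with 1% acetic acid, dye solubilized in 10 mM Tris, absorbance at 510 nm.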

Tubulin = Tubulin (Sus scrofa, UniProt P02554+P02550); assay: Inhibition of pig brain tubulin polymerization by spectrophotometry
Method in brief: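 Pig brain microtubule protein from three assembly/disassembly cycles, tubulin purified by phosphocellulose chromatography. Polymerization in PEM buffer (100 mM PIPES, 1 mM EGTA, 1 mM MgCl2) with 1 mM GTP and 5% glycerol at 37 °C, followed by light scattering at 340 nm.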

NCI-H460 = assay: Antiproliferative activity against human NCI-H460 cells after 72 hrs by sulforhodamine B assay; type: functional, cell-based; conditions: NCI-H460, 72 h; method in brief: as §1
KB = assay: Cell cycle arrest in human KB cells assessed as accumulation of cells at G2/M phase after 24 hrs by propidium iodide-based FACScan; type: functional
Method in brief: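 Subconfluent KB cells exposed to a range of concentrations for 24 h. Adherent plus detached cells collected by trypsinization, fixed overnight in 70% ethanol, stained 30 min at 37 °C with propidium iodide 50 μg/mL plus DNase-free RNase A 50 μg/mL. 10000 cells per group analyzed by flow cytometry.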

SK-OV-3 = assay: Antiproliferative activity against human SKOV3 cells after 72 hrs by sulforhodamine B assay; type: functional, cell-based; conditions: SK-OV-3, 72 h; method in brief: as §1
A-431 = assay: Antiproliferative activity against human A431 cells after 72 hrs by sulforhodamine B assay; type: functional, cell-based; conditions: A-431, 72 h; method in brief: as §1
HT-29 = assay: Antiproliferative activity against human HT-29 cells after 72 hrs by sulforhodamine B assay; type: functional, cell-based; conditions: HT-29, 72 h; method in brief: as §1
A549 = assay: Antiproliferative activity against human A549 cells after 72 hrs by sulforhodamine B assay; type: functional, cell-based; conditions: A549, 72 h; method in brief: as §1
Tubulin (Sus scrofa) = Tubulin (Sus scrofa) (UniProt P02554+P02550); assay: Displacement of colchicine from pig brain tubulin at 25 uM after 60 mins by fluorescence assay
Chain of Tubulin (Sus scrofa) (P02550 whole entry, looked up): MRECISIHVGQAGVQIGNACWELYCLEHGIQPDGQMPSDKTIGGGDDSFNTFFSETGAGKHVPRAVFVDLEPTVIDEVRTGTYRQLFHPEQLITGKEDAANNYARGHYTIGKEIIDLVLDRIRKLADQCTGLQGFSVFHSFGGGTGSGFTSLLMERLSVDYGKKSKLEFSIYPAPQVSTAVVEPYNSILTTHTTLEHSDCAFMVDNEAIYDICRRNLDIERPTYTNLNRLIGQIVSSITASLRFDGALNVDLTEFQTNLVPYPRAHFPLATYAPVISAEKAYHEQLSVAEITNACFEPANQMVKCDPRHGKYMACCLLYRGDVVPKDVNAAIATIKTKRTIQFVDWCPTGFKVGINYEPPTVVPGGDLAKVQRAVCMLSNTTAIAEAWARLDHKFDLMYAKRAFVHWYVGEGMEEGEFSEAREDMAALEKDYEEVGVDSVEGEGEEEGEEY
Chain of Tubulin (Sus scrofa) (P02554 whole entry, looked up): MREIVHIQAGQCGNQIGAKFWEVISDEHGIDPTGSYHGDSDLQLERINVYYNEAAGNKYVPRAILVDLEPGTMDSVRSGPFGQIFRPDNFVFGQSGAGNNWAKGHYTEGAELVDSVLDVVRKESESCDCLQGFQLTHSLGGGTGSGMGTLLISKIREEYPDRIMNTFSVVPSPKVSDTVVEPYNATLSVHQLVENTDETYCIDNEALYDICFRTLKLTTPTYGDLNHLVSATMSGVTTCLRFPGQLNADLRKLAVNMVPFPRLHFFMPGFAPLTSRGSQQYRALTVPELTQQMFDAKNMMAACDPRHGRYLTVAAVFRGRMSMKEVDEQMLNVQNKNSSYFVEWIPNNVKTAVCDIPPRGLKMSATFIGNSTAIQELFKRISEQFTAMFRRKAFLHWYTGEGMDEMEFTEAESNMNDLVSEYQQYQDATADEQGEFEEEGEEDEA
Method in brief: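 Tubulin (3 μM) preincubated with colchicine (3 μM) 30 min at 37 °C, then compound added (0–25 μM). Fluorescence spectra (excitation 365 nm, emission 435 nm) recorded after 60 min at 37 °C, buffer blank subtracted.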

## CCn1ccc2c(-c3cnc(N)nc3-c3ccccc3O)cccc21
Bel-7402
  IC50: 1000 nM
Tubulin
  IC50: > 50 µM

## Nc1ncc(-c2ccc(CN3CCOCC3)cc2)c(-c2ccccc2O)n1
Bel-7402
  IC50: > 10000 nM
Tubulin
  IC50: > 50 µM

## CCn1ccc2cc(-c3cnc(N)nc3-c3ccccc3O)cnc21
Bel-7402
  IC50: 1000 nM
Tubulin
  IC50: > 50 µM

## CCN(C)c1ccc(-c2cnc(N)nc2-c2ccccc2O)cc1
Tubulin
  IC50: 2.35 µM

## CC(=O)O[C@H]1C(=O)[C@@]2(C)[C@H]([C@H](OC(=O)c3ccccc3)[C@]3(O)C[C@H](OC(=O)[C@H](O)[C@@H](NC(=O)c4ccccc4)c4ccccc4)C(C)=C1C3(C)C)[C@]1(OC(C)=O)CO[C@@H]1C[C@@H]2O [PACLITAXEL]
NCI-H460
  IC50: 14.6 nM
KB
  EC50: 2 nM
SK-OV-3
  IC50: 14.5 nM
A-431
  IC50: 9.2 nM
HT-29
  IC50: 6.1 nM

## CCn1ccc2cc(-c3cnc(N)nc3-c3cc(OC)c(OC)cc3O)ccc21
Bel-7402
  IC50: > 10000 nM
Tubulin
  IC50: > 50 µM

## CCC1=C[C@@H]2CN(C1)Cc1c([nH]c3ccccc13)[C@@](C(=O)OC)(c1cc3c(cc1OC)N(C)[C@H]1[C@@](O)(C(=O)OC)[C@H](OC(C)=O)[C@]4(CC)C=CCN5CC[C@]31[C@@H]54)C2 [VINORELBINE]
NCI-H460
  IC50: 43.7 nM
KB
  EC50: 6 nM
A549
  IC50: 64.6 nM
SK-OV-3
  IC50: 26.7 nM
A-431
  IC50: 60 nM
HT-29
  IC50: 11.9 nM
Tubulin (Sus scrofa)
  Activity: inactive

## CN1CCN(Cc2ccc(-c3cnc(N)nc3-c3ccccc3O)cc2)CC1
Bel-7402
  IC50: > 10000 nM
Tubulin
  IC50: > 50 µM

## CCn1ccc2cc(-c3cnc(N)nc3-c3ccccc3O)ccc21
NCI-H460
  IC50: 19 nM
KB
  EC50: 20 nM
A549
  IC50: 62 nM
Bel-7402
  IC50: 16 nM
SK-OV-3
  IC50: 32 nM
Tubulin
  IC50: 0.79 µM
A-431
  IC50: 20.3 nM
HT-29
  IC50: 28.2 nM
Tubulin (Sus scrofa)
  Activity: Active

## Nc1ncc(-c2ccc3[nH]ccc3c2)c(-c2ccccc2O)n1
Bel-7402
  IC50: > 10000 nM
Tubulin
  IC50: > 50 µM

## Nc1ncc(-c2ccc(N3CCCCC3)cc2)c(-c2ccccc2O)n1
Bel-7402
  IC50: > 10000 nM
Tubulin
  IC50: > 50 µM

## CCn1ccc2ccc(-c3cnc(N)nc3-c3ccccc3O)cc21
Bel-7402
  IC50: > 10000 nM
Tubulin
  IC50: > 50 µM

## Cn1ccc2cc(-c3cnc(N)nc3-c3ccccc3O)ccc21
NCI-H460
  IC50: 20.5 nM
A549
  IC50: 48.2 nM
Bel-7402
  IC50: 50 nM
SK-OV-3
  IC50: 69.2 nM
Tubulin
  IC50: 0.92 µM
A-431
  IC50: 21.7 nM
HT-29
  IC50: 30.8 nM

## CCn1ccc2cc(-c3cnc(N)nc3-c3cc(OC)ccc3O)ccc21
Bel-7402
  IC50: > 10000 nM
Tubulin
  IC50: > 50 µM

## COc1cc2c(c(OC)c1OC)-c1ccc(OC)c(=O)cc1[C@@H](NC(C)=O)CC2 [COLCHICINE]
NCI-H460
  IC50: 50.6 nM
KB
  EC50: 10 nM
A549
  IC50: 37 nM
Bel-7402
  IC50: 40 nM
SK-OV-3
  IC50: 71.2 nM
A-431
  IC50: 53.2 nM
HT-29
  IC50: 21.9 nM

## CC(C)n1ccc2cc(-c3cnc(N)nc3-c3ccccc3O)ccc21
NCI-H460
  IC50: 485 nM
A549
  IC50: 1310 nM
Bel-7402
  IC50: 80 nM
SK-OV-3
  IC50: 760 nM
Tubulin
  IC50: 5 µM
A-431
  IC50: 760 nM
HT-29
  IC50: 918 nM

## CCN(CC)c1ccc(-c2cnc(N)nc2-c2ccccc2O)cc1
NCI-H460
  IC50: 57 nM
A549
  IC50: 241 nM
Bel-7402
  IC50: 100 nM
SK-OV-3
  IC50: 171 nM
Tubulin
  IC50: 5.57 µM
A-431
  IC50: 76.6 nM
HT-29
  IC50: 95.4 nM

## CCn1ccc2cc(-c3cnc(N)nc3-c3ccc(OC)c(OC)c3O)ccc21
Bel-7402
  IC50: > 10000 nM
Tubulin
  IC50: > 50 µM

## CCn1ccc2cc(-c3cnc(N)nc3-c3ccc(OC)cc3O)ccc21
Bel-7402
  IC50: > 10000 nM
Tubulin
  IC50: > 50 µM

## CCn1ccc2cc(-c3cnc(N)nc3-c3cc(F)ccc3O)ccc21
NCI-H460
  IC50: 25.8 nM
A549
  IC50: 70.4 nM
Bel-7402
  IC50: 10 nM
SK-OV-3
  IC50: 56.1 nM
Tubulin
  IC50: 0.8 µM
A-431
  IC50: 45.4 nM
HT-29
  IC50: 41.8 nM

## CN(C)Cc1ccc(-c2cnc(N)nc2-c2ccccc2O)cc1
Bel-7402
  IC50: > 10000 nM
Tubulin
  IC50: > 50 µM

## Nc1ncc(-c2ccc(N3CCCC3)cc2)c(-c2ccccc2O)n1
Bel-7402
  IC50: > 10000 nM
Tubulin
  IC50: > 50 µM

## Nc1ncc(-c2ccc(CN3CCCCC3)cc2)c(-c2ccccc2O)n1
Bel-7402
  IC50: > 10000 nM
Tubulin
  IC50: > 50 µM

## Nc1ncc(-c2ccc(N3CCOCC3)cc2)c(-c2ccccc2O)n1
Bel-7402
  IC50: > 10000 nM
Tubulin
  IC50: > 50 µM

## CN1CCN(c2ccc(-c3cnc(N)nc3-c3ccccc3O)cc2)CC1
Bel-7402
  IC50: > 10000 nM
Tubulin
  IC50: > 50 µM
